From ChEMBL document CHEMBL4400507, “Discovery of Novel Transient Receptor Potential Vanilloid 4 (TRPV4) Agonists as Regulators of Chondrogenic Differentiation: Identification of Quinazolin-4(3 H)-ones and in Vivo Studies on a Surgically Induced Rat Model of Osteoarthritis” (J Med Chem, 2019)
≈ marks a conversion by molar mass, not a printed value. Calls of active or inactive are those of the source. The rule behind the calls is not given here.

Columns and labels:
[1] = target: T1, Transient receptor potential cation channel subfamily V member 4 (Homo sapiens, UniProt Q9HBA0); test: Agonist activity at recombinant human TRPV4 expressed in […] cells at 10 uM by SOX9 luciferase reporter gene assay; assay type: cell-based
Outline: (§1)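 ATDC5 cells stably carrying a SOX9 reporter gene construct and human TRPV4 (pcDNA3.1) were seeded at 2.0 × 10^4 cells/well and treated with compound. Luciferase luminescence was measured the next day.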

[2] = target: T1, Transient receptor potential cation channel subfamily V member 4; test: Agonist activity at recombinant human TRPV4 expressed in […] cells by SOX9 luciferase reporter gene assay; assay type: cell-based; outline: as §1
[3] = target: T1, Transient receptor potential cation channel subfamily V member 4; test: Agonist activity at recombinant human TRPV4 expressed in HEK293 cells assessed as increase in intracellular calcium level after 30 mins by Fura-2 AM/Pluronic F-127 probe based fluorescence assay; assay type: cell-based
Outline: (§2)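 HEK293 cells transiently expressing human TRPV4 were loaded with 5 µM Fura-2 AM plus 0.2% Pluronic F-127 for 30 min at 37 °C in HEPES buffer (pH 7.4, 1.8 mM CaCl2, 0.1% BSA). They were then washed and resuspended. Intracellular Ca2+ was read by Fura-2 ratio imaging (excitation 340/380 nm, emission 510 nm).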

Rattus norvegicus [4] = test: Anti-osteoarthritis activity in Sprague-Dawley rat model of medial meniscal tear-induced osteoarthritis assessed as reduction in erosion of tibial plateau cartilage at 5 to 10 uM administered intra-articularly into operated knee twice per week for 3 consecutive weeks and measured at week 4; assay type: functional, organism-based
Outline: (§3)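 Male Sprague-Dawley rats, 8 weeks old. Medial meniscus cut through to mimic a complete tear. One week after surgery, rats were grouped by body weight: sham, MT vehicle, 5 μM, 10 μM. 50 µL saline or drug was injected intra-articularly into the operated knee twice weekly for 3 weeks, and knees were harvested at week 4. Sections of 5 μm were stained with safranin-O/Fast Green, and damaged width on the medial tibial plateau was measured by micrometer. Analysis by Dunnett's test; n = 5–15 per group.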

Rattus norvegicus [5] = test: Induction of aggrecan mRNA expression in Sprague-Dawley rat model of medial meniscal tear-induced osteoarthritis at 5 to 10 uM administered intra-articularly into operated knee twice per week for 3 consecutive weeks measured after 21 days by RT-qPCR analysis; assay type: functional, organism-based
Homo sapiens [6] = species on record: Homo sapiens; test: Induction of chondrogenesis in normal human articular chondrocytes at 62.5 to 1000 nM preincubated for 30 mins followed by medium replacement and measured after 3 days by Alcian blue-staining based assay; assay type: functional, cell-based
Outline: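 Normal human articular chondrocytes were exposed to agonist for 30 min, then the medium was replaced and the cells cultured 3 days. They were fixed in 95% methanol and stained overnight with 0.1% Alcian blue in 0.1 N HCl. Dye was extracted with 6 M guanidine-HCl for 2 h at room temperature, and OD was read at 600 nm.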

[7] = target: Transient receptor potential cation channel subfamily V member 1 (Homo sapiens) (UniProt Q8NER1); test: Agonist activity at human TRPV1 assessed as increase in intracellular calcium level at 10 uM relative to control; assay type: cell-based
Rattus norvegicus [8] = test: Anti-osteoarthritis activity in Sprague-Dawley rat model of medial meniscal tear-induced osteoarthritis assessed as decrease in length of damage area at 5 to 10 uM administered intra-articularly into operated knee twice per week for 3 consecutive weeks and measured at week 4; assay type: functional, organism-based; outline: as §3
Rattus norvegicus [9] = test: Induction of SOX9 mRNA expression in Sprague-Dawley rat model of medial meniscal tear-induced osteoarthritis at 5 to 10 uM administered intra-articularly into operated knee twice per week for 3 consecutive weeks measured after 21 days by RT-qPCR analysis; assay type: functional, organism-based
Rattus norvegicus [10] = test: Bone anabolic effect in Sprague-Dawley rat model of medial meniscal tear-induced osteoarthritis assessed as induction of new extracellular matrix generation at 10 uM administered intra-articularly into operated knee twice per week for 3 consecutive weeks and measured at week 4 by safranin-O/Fast Green staining-based microscopic analysis; assay type: functional, organism-based
Homo sapiens [11] = species on record: Homo sapiens; test: Induction of chondrogenesis in normal human articular chondrocytes at 62.5 nM preincubated for 30 mins followed by medium replacement and measured after 3 days by Alcian blue-staining based assay; assay type: functional, cell-based
Outline: (§4)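 Normal human articular chondrocytes were stimulated with agonist for 30 min, then the medium was replaced. After 3 days' culture, cells were fixed in 95% methanol and stained overnight with 0.1% Alcian blue 8GS in 0.1 N HCl. Dye was extracted with 6 M guanidine-HCl for 2 h at room temperature and read at OD 600 nm.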

[12] = Genotoxicity in Salmonella typhimurium by Ames test; assay type: toxicity; settings: salmonella enterica subsp. enterica serovar typhimurium
[13] = Solubility of the compound in saline; assay type: physicochemical
HL-60 = test: Cytotoxicity against human HL60 cells assessed as reduction in cell viability; assay type: cell-based
Outline: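 HL-60 cell viability measured with an ATP-based assay.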

[14] = target: T1, Transient receptor potential cation channel subfamily V member 4; test: Agonist activity at recombinant human TRPV4 expressed in HEK293 cells assessed as increase in intracellular calcium level at 10 uM after 30 mins by Fura-2 AM/Pluronic F-127 probe based fluorescence assay relative to control; assay type: cell-based; outline: as §2
[15] = Drug level in rat synovial fluid lavage dosed directly in to knee joints and measured after 30 mins by LC-MS method; assay type: ADME, organism-based; settings: in vivo, other, 0.5 h
Outline: (§5)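 Normal rats received an intra-articular knee injection. After euthanasia the joint was washed with saline and the synovial fluid lavage collected. Compound was quantified by LC-MS/MS and converted to joint concentration using the ratio of total protein in the lavage. Quantitation limits were 0.3–1 nmol/L.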

[16] = Toxicity in Sprague-Dawley rat model of medial meniscal tear-induced osteoarthritis assessed as death at 5 to 10 uM administered intra-articularly into operated knee twice per week for 3 consecutive weeks and measured at week 4; settings: in vivo, other
Outline: (§6)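 Eight-week-old male SD rats, housed singly, had the medial meniscus cut. One week later they were grouped by body weight. The operated knee received 50 µL saline or 0, 5 or 10 µM solution intra-articularly twice weekly for 3 weeks, starting 1 week post-surgery. Deaths and systemic signs were checked by gross visual inspection, and final body weights were recorded. Rats were euthanized at week 4.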

[17] = Toxicity in Sprague-Dawley rat model of medial meniscal tear-induced osteoarthritis assessed as effect on body weight at 5 to 10 uM administered intra-articularly into operated knee twice per week for 3 consecutive weeks and measured at week 4; settings: in vivo, other; outline: as §6
[18] = Drug level in rat synovial fluid lavage dosed directly in to knee joints and measured within 30 mins by LC-MS method; assay type: ADME, organism-based; settings: in vivo, other, 0.5 h; outline: as §5
[19] = Systemic toxicity in Sprague-Dawley rat model of medial meniscal tear-induced osteoarthritis at 5 to 10 uM administered intra-articularly into operated knee twice per week for 3 consecutive weeks and measured at week 4; settings: in vivo, other; outline: as §6
Homo sapiens [20] = species on record: Homo sapiens; test: Induction of chondrogenesis in normal human articular chondrocytes at 500 nM preincubated for 30 mins followed by medium replacement and measured after 3 days by Alcian blue-staining based assay; assay type: functional, cell-based; outline: as §4
Homo sapiens [21] = species on record: Homo sapiens; test: Induction of chondrogenesis in normal human articular chondrocytes at <500 nM preincubated for 30 mins followed by medium replacement and measured after 3 days by Alcian blue-staining based assay; assay type: functional, cell-based; outline: as §4

Transient receptor potential cation channel subfamily V member 1 (Homo sapiens), sequence (Q8NER1 whole entry): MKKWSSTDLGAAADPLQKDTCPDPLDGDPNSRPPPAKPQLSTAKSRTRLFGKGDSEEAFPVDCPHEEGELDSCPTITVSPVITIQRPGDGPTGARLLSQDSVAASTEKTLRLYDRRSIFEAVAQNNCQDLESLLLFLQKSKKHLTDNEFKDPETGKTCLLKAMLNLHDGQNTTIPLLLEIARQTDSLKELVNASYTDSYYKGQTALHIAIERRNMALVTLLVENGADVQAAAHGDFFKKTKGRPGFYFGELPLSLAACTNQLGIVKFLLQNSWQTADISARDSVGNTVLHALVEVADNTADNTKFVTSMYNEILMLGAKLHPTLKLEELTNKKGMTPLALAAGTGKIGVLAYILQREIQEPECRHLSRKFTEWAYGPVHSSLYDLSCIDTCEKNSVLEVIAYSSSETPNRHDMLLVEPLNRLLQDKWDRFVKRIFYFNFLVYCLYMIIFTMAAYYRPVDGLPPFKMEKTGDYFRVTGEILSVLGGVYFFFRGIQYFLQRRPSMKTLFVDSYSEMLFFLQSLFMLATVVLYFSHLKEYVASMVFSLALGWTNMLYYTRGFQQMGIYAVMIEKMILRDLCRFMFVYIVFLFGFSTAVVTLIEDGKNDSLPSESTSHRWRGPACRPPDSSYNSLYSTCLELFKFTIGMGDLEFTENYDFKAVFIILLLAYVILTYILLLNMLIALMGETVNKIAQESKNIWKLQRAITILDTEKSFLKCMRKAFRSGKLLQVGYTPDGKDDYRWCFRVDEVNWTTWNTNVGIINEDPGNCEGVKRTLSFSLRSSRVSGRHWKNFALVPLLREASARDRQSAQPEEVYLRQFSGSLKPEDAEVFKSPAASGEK
T1 sequence (Q9HBA0 whole entry): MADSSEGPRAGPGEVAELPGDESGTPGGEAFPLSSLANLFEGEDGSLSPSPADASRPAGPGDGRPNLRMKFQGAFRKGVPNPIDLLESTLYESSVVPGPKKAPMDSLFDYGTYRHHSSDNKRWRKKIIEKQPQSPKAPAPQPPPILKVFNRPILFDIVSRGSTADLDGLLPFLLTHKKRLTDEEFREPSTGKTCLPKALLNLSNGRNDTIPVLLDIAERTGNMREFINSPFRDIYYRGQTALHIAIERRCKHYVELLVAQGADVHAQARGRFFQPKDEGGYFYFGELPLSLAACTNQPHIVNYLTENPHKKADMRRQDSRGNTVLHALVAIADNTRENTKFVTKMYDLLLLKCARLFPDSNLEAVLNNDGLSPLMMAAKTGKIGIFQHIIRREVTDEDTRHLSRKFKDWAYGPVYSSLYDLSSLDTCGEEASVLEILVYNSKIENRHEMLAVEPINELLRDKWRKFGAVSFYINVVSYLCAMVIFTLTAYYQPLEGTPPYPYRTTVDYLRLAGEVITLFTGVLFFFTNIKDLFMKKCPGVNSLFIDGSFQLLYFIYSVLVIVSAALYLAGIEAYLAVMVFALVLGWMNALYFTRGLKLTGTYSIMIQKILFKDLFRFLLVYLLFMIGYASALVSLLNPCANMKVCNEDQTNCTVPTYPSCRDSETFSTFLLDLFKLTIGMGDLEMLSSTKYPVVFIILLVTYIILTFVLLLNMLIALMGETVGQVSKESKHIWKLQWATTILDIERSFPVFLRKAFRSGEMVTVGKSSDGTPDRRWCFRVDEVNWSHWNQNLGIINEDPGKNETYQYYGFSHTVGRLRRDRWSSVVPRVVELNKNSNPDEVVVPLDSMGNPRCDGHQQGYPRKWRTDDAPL

Structure (SMILES)	Activity [1] [%]	ECmax [2] [nM]	EC50 [3] [µM]	other results
COc1cccc2c(=O)n(-c3ccc(C)cc3)c(N3CCN(C)CC3)nc12	1.3	–	–	–
CC(C)c1ccc(-n2c(N3CCN(C)CC3)nc3c(F)cccc3c2=O)cc1	–	2500	0.91	–
CCOC(=O)c1ccc(-n2c(N3CCC(N(C)C)C3)nc3c(F)cccc3c2=O)cc1 (stereo not drawn)	2.2	–	–	–
CN1CCN(c2nc3c(F)cccc3c(=O)n2-c2ccc(Oc3ccc(F)cc3)cc2)CC1 [listing 1 of 2 here]	–	20	–	Activity (Rattus norvegicus [4]): Dose-dependent effect; Activity (Rattus norvegicus [5]): Dose-dependent effect; Activity (Homo sapiens [6]): Active; Activity [7]: 0.6%; Activity (Rattus norvegicus [8]): Dose-dependent effect; Activity (Rattus norvegicus [9]): Dose-dependent effect; Activity (Rattus norvegicus [10]): Active; Activity (Homo sapiens [11]): Active
CC(C)[C@H]1CN(c2nc3cc(F)ccc3c(=O)n2-c2ccc(C(F)(F)F)cc2)CCN1C	–	5000	> 30	–
CN1CCN(c2nc3cc(F)ccc3c(=O)n2-c2ccc(C(F)(F)F)cc2)CC1=O	1.8	–	–	–
Cc1ccccc1-n1c(N2CCN(C)CC2)nc2c(Cl)cccc2c1=O	0.4	–	–	–
CC(C)C[C@H]1CN(c2nc3cc(F)ccc3c(=O)n2-c2ccc(C(F)(F)F)cc2)CCN1C	0.9	–	–	–
CN1CCN(c2nc3cccc(F)c3c(=O)n2-c2ccc(OC(F)(F)F)cc2)CC1	–	1250	1.18	Activity [7]: 3.7%
CN1CCN(c2nc3c(F)cccc3c(=O)n2-c2ccc(Oc3ccc(F)cc3)cc2)CC1 [listing 2 of 2 here]	–	–	0.06	Activity [12]: Non-Toxic; solubility [13]: 743 µg/mL (≈ 1660 µM); Activity (HL-60): Non-Toxic
COc1ccc(-n2c(N3CCNCC3)nc3cc(F)ccc3c2=O)cc1	1.8	–	–	–
CCOC(=O)c1ccc(-n2c(N(C)C3CCN(C)C3)nc3c(F)cccc3c2=O)cc1 (stereo not drawn)	0.3	–	–	–
COc1ccc(-n2c(N(C)CCN(C)C)nc3cc(F)ccc3c2=O)cc1	0	–	–	–
CN1CCN(c2nc3c(F)cccc3c(=O)n2-c2ccc(SC(F)(F)F)cc2)CC1	–	156	0.2	Activity (Homo sapiens [6]): Active; Activity [7]: 3.1%; solubility [13]: 952 µg/mL (≈ 2170 µM)
CN1CCN(c2nc3c(F)cccc3c(=O)n2-c2ccc(Cc3ccccc3)cc2)CC1	–	312	0.67	Activity [7]: 1.5%; solubility [13]: 553 µg/mL (≈ 1290 µM)
CN1CCN(c2nc3c(F)cccc3c(=O)n2-c2ccc(OC(F)(F)F)cc2)CC1	–	625	0.28	Activity [7]: 2.2%; solubility [13]: 951 µg/mL (≈ 2250 µM)
CCOC(=O)c1ccc(-n2c(N3CCN(C)CC3)nc3c(F)cccc3c2=O)cc1	–	625	0.92	–
COc1ccc(-n2c(N3CCN(C)CC3)nc3cc(F)ccc3c2=O)cc1	42.2	5000	4.7	–

Structure (SMILES)	Activity [1] [%]	ECmax [2] [nM]	EC50 [3] [µM]	other results
CN1CCN(c2nc3cc(F)ccc3c(=O)n2-c2ccc(OC(F)(F)F)cc2)CC1	–	625	0.663	Activity [7]: 6.2%
Cc1ccc(-n2c(N3CCN(C)CC3)nc3c(Cl)cccc3c2=O)cc1	9	–	–	–
CCOC(=O)c1ccc(-n2c(N3CCN(C(C)C)CC3)nc3c(F)cccc3c2=O)cc1	1.9	–	–	–
CN1CCN(c2nc3ccc(F)cc3c(=O)n2-c2ccc(OC(F)(F)F)cc2)CC1	–	2500	2.06	Activity [7]: 5%
CN1CCN(c2nc3cc(F)ccc3c(=O)n2-c2ccc(C(F)(F)F)cc2)CC1(C)C	5	10000	> 30	–
CCOC(=O)c1ccc(-n2c(N3CCN(C)CC3)nc3c(Cl)cccc3c2=O)cc1	29.4	–	–	–
CCOC(=O)c1ccc(-n2c(N3CCN(C)CC3)nc3c(Br)cccc3c2=O)cc1	7.8	–	–	–
CN1CCN(c2nc3c(Cl)cccc3c(=O)n2-c2ccc(Cl)cc2)CC1	19.9	–	–	ECmax [14]: 19%
COc1ccc(-n2c(N3CCN(C)CC3)nc3ccccc3c2=O)cc1	13.2	–	–	–
CCN1CCN(c2nc3cc(F)ccc3c(=O)n2-c2ccc(OC)cc2)CC1	41	–	12.2	–
Cc1cccc(-n2c(N3CCN(C)CC3)nc3c(Cl)cccc3c2=O)c1	1.5	–	–	–
CN1CCN(c2nc3cc(F)ccc3c(=O)n2-c2ccc(C(F)(F)F)cc2)CC12CC2	1.2	–	–	–
CN1CCN(c2nc3c(F)cccc3c(=O)n2-c2ccc(C(F)(F)F)cc2)CC1	–	2500	1.44	–
CC(C)C[C@H](NC(=O)c1cc2ccccc2s1)C(=O)N1CCN(C(=O)[C@H](CO)NS(=O)(=O)c2ccc(Cl)cc2Cl)CC1	–	–	0.049	–
CN1CCN(c2nc3c(F)cccc3c(=O)n2-c2ccc(Oc3ccc(F)cc3)cc2)CC1.Cl	–	–	–	Drug uptake [15]: Not Active; Activity [16]: Non-Toxic; Activity [17]: Non-Toxic; Drug uptake [18]: Active; Activity [19]: Non-Toxic
CN1CCN(c2nc3c(F)cccc3c(=O)n2-c2ccc(Oc3ccccc3)cc2)CC1	–	39	0.125	Activity [7]: 0.6%; solubility [13]: 745 µg/mL (≈ 1730 µM)
CC(C)C[C@H](NC(=O)c1cc2ccccc2s1)C(=O)NCCCN(C)S(=O)(=O)c1ccc(Cl)cc1Cl	–	312	0.74	Activity (Homo sapiens [20]): Active; solubility [13]: 3.6 µg/mL (≈ 6.31 µM); Activity (Homo sapiens [21]): inactive
